ChEMBL document CHEMBL3421581, “A solid-phase combinatorial approach for indoloquinolizidine-peptides with high affinity at D(1) and D(2) dopamine receptors” (Eur J Med Chem, 2015)
Calls of active or inactive are those of the source. No cut-off for these calls is given here.

What was measured:
[1] = biological target: D(2) dopamine receptor (Homo sapiens) (UniProt P14416); test: Displacement of [3H]-YM09151-2 from dopamine D2 receptor (unknown origin) expressed in sheep striatum membranes assessed as high affinity constant measured per mg of protein after 2 hrs by scintillation counting analysis; assay type: cell membranes; conditions: Membrane
Sequence of D(2) dopamine receptor (Homo sapiens) (P14416 whole entry): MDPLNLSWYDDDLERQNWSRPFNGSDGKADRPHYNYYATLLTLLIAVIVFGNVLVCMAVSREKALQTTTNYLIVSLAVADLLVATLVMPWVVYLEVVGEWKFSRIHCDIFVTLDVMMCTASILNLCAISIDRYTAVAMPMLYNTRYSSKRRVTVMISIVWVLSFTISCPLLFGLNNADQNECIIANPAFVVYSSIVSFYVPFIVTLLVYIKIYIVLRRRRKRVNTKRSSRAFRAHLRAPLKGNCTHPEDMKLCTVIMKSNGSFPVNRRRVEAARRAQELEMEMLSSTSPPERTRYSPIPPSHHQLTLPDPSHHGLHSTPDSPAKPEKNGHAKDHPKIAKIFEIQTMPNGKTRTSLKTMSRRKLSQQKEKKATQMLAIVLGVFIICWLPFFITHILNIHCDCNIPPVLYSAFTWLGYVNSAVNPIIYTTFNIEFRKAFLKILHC
Outline: (§1)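 Sheep striatal membranes (0.2–0.5 mg protein/mL), 2 h at 25 °C in 50 mM Tris-HCl pH 7.4 with 10 mM MgCl2. Radioligand was [3H]-SCH 23390 for D1R (nonspecific: 50 μM SCH 23390) or [3H]-YM 09151-2 for D2R (nonspecific: 50 μM raclopride). Competitor tested at 9 concentrations, 1 nM–50 μM, in triplicate. Total binding fitted by nonlinear regression to a two-site model. Means ± SD of three experiments.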

[2] = biological target: D(2) dopamine receptor (Homo sapiens) (UniProt P14416); test: Displacement of [3H]-YM09151-2 from dopamine D2 receptor (unknown origin) expressed in sheep striatum membranes assessed as low affinity constant measured per mg of protein after 2 hrs by scintillation counting analysis; assay type: cell membranes; conditions: Membrane; outline: as §1
[3] = biological target: D(2) dopamine receptor (Homo sapiens) (UniProt P14416); test: Antagonist activity at dopamine D2 receptor (unknown origin) transfected in CHO cells assessed as inhibition of YM09151-2 -induced downregulation of phosphorylated ERK1/2 level at 10 uM after 5 mins by Western blot analysis; assay type: cell-based
Outline: (§2)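 D2R cDNA transiently transfected into CHO cells by Lipofectamine, used 48 h later. Cells were kept serum-free for 16 h, optionally pretreated 5 min with 1 μM YM 09151-2, then exposed to ligands for 5 min (combined condition used 10 μM test ligand). Lysed in ice-cold buffer, phospho-ERK1/2 read by infrared scanning. Means ± SEM, 3 experiments in duplicate, unpaired t-test vs basal.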

[4] = biological target: D(2) dopamine receptor (Homo sapiens) (UniProt P14416); test: Agonist activity at dopamine D2 receptor (unknown origin) transfected in CHO cells assessed as increase in ERK1/2 phosphorylation after 5 mins by Western blot analysis; assay type: cell-based; outline: as §2
[5] = biological target: D(2) dopamine receptor (Homo sapiens) (UniProt P14416); test: Allosteric modulating activity at dopamine D2 receptor (unknown origin) expressed in sheep striatum membranes assessed as change in D2R antagonist [3H]-YM09151-2 Koff at 3 uM preincubated for 2 hrs followed by [3H]-YM09151-2 addition by rapid filtration and radioactivity counting; assay type: cell membranes; conditions: Membrane, in the assay text read “preincubated for 1 hr” for “preincubated for 2 hrs”
Outline: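 Sheep striatal membranes (0.2 mg protein/mL) preincubated 1 h at 25 °C ± 3 μM test ligand in 50 mM Tris-HCl pH 7.4 with 10 mM MgCl2, then 1 nM [3H]-YM 09151-2 added. After 2 h, dissociation started with 10 μM unlabeled YM 09151-2. Total binding measured at intervals by GF/C filtration and scintillation counting. Nonspecific binding taken after 90 min with 10 μM YM 09151-2.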

Row | Activity [1] [pmol] | Activity [2] [pmol] | inhibition [3] | Activity [4] | Activity [5] | Compound
1 | 0.06 | 0.12 | – | – | – | NCCCC[C@H](NC(=O)[C@H](Cc1ccc(F)c(F)c1)NC(=O)[C@H]1CCCN1C(=O)CCCCCNC(=O)[C@@H]1CC[C@H]2c3[nH]c4ccccc4c3CCN2C1)C(N)=O
2 | 0.04 | 0.12 | inactive | Dose-dependent effect | inactive | NCCCC[C@H](NC(=O)[C@H](Cc1ccc(F)c(F)c1)NC(=O)[C@H]1CCCN1C(=O)CCCCCNC(=O)[C@H]1CC[C@@H]2c3[nH]c4ccccc4c3CCN2C1)C(N)=O
